Active and inactive are the calls of the source. The rule behind the calls is not given here.
Key:
Candida parapsilosis [1] = experiment: Increase in CDC20 gene expression in Candida parapsilosis CLIB214 at 50 uM after 2 hrs by microarray based transcriptional profiling relative to control; format: functional
In short: (§1)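 Strain CLIB214 grown overnight in YPD at 30°C, diluted to A600 0.2 in fresh YPD at 30°C. After 4 h (A600 0.8), farnesol (40 mM methanol stock) added to 50 μM final, or an equal methanol volume as control; cells harvested 2 h later. RNA was accepted only with a 28S/18S ratio of 1.6–2.2. Cy3/Cy5-dCTP-labelled cDNA was made from 25 μg total RNA. Hybridisation was to duplicate-spotted 68-mer oligo arrays (3,849 genes) at 42°C for about 16 h. Six individual comparisons.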

Candida parapsilosis [2] = experiment: Increase in CGD gene ortholog accession number orf19.6018 expression in Candida parapsilosis CLIB214 at 50 uM after 2 hrs by microarray based transcriptional profiling relative to control; format: functional; in short: as §1
Candida parapsilosis [3] = experiment: Increase in GLN1 gene expression in Candida parapsilosis CLIB214 by RT-PCR; format: functional, organism-based
In short: (§2)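 Cultures in YPD at 30°C, diluted to A600 0.2; 50 μM farnesol (final) or methanol added at 4 h, RNA harvested 2 h later. RT-PCR: 95°C hot start 1 min 30 s, then 26 cycles (95°C 40 s, 55°C 2 min, 72°C 3 min), final 72°C 5 min; each gene signal normalized to ACT1.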

Candida parapsilosis [4] = experiment: Antifungal activity against Candida parapsilosis CLIB214 assessed as reduction of biofilm formation at 100 uM added 4 hrs after […] growth by crystal violet assay; format: functional; set-up: scale not given: the % may be the effect or the level left
In short: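 Cells grown overnight in YNB, diluted to A600 1, and left to adhere 2 h at 37°C. Nonadherent cells washed off with PBS, then fresh YNB added and plates incubated 24 h at 37°C. Biofilms stained with 0.1% crystal violet for 15 min at 30°C, destained 4 h in 33% acetic acid, and read at A570.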

Candida parapsilosis [5] = experiment: Decrease in ZCF23 gene expression in Candida parapsilosis CLIB214 at 50 uM after 2 hrs by microarray based transcriptional profiling relative to control; format: functional; in short: as §1
Candida parapsilosis [6] = experiment: Increase in HAS1 gene expression in Candida parapsilosis CLIB214 at 50 uM after 2 hrs by microarray based transcriptional profiling relative to control; format: functional
In short: (§3)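 Strain grown overnight in YPD at 30°C, diluted to A600 0.2 in YPD at 30°C; farnesol (40 mM methanol stock) added at 4 h (A600 0.8), final 50 μM; methanol-only control. Cells collected 2 h later for RNA. Labelled cDNA from 25 μg total RNA (Cy3/Cy5-dCTP) hybridized to 68-mer oligo arrays at 42°C ~16 h; six individual comparisons analysed statistically.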

Candida parapsilosis [7] = experiment: Cell cycle arrest in Candida parapsilosis CLIB214 assessed as accumulation at G2/M phase at 50 uM added 4 hrs after […] growth; format: functional, organism-based
In short: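 YPD culture diluted to A600 0.2 at 30°C. Farnesol added to 50 μM after 4 h. Budding cells scored by microscopy: unbudded as G1, small budded as S, large budded as G2/M. Compared with methanol controls.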

Candida parapsilosis [8] = experiment: Decrease in ARG11 gene expression in Candida parapsilosis CLIB214 at 50 uM after 2 hrs by microarray based transcriptional profiling relative to control; format: functional
In short: (§4)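 Cells in YPD at 30°C treated with 50 μM farnesol at 4 h, with a methanol control. RNA harvested 2 h later and kept only if 28S/18S ratio was 1.6–2.2 with no degradation. 25 μg total RNA oligo-dT primed and labeled with Cy3/Cy5-dCTP. Labeled cDNA hybridized about 16 h at 42°C to duplicate-spotted 68-mer oligo arrays. Six individual comparisons analyzed statistically.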

Candida parapsilosis [9] = experiment: Decrease in GenBank accession number XP_457879.1 expression in Candida parapsilosis CLIB214 at 50 uM after 2 hrs by microarray based transcriptional profiling relative to control; format: functional; in short: as §1
Candida parapsilosis [10] = experiment: Antifungal activity against Candida parapsilosis CLIB214 assessed as growth inhibition at 50 uM added 4 hrs after […] growth; format: functional, organism-based
In short: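 C. parapsilosis CLIB214 grown overnight in YPD at 30°C, diluted to A600 0.2 in fresh YPD, grown 4 h (A600 0.8), then farnesol added at final 10, 20, 50 or 100 μM from a 40 mM methanol stock. Methanol-only controls. Growth followed by A600 or by cell counting with a particle counter.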

Candida parapsilosis [11] = experiment: Decrease in CGD gene ortholog accession number orf19.3434 expression in Candida parapsilosis CLIB214 at 50 uM after 2 hrs by microarray based transcriptional profiling relative to control; format: functional; in short: as §4
Candida parapsilosis [12] = experiment: Antifungal activity against Candida parapsilosis CLIB214 assessed as growth inhibition at 10 to 20 uM added 4 hrs after […] growth; format: functional, organism-based
Candida parapsilosis [13] = experiment: Decrease in CGD gene ortholog accession number orf19.4210 expression in Candida parapsilosis CLIB214 at 50 uM after 2 hrs by microarray based transcriptional profiling relative to control; format: functional; in short: as §4
Candida parapsilosis [14] = experiment: Increase in GenBank accession number NP_943633.1 expression in Candida parapsilosis CLIB214 at 50 uM after 2 hrs by microarray based transcriptional profiling relative to control; format: functional; in short: as §3
Candida parapsilosis [15] = experiment: Increase in POT1 gene expression in Candida parapsilosis CLIB214 at 50 uM after 2 hrs by microarray based transcriptional profiling relative to control; format: functional; in short: as §3
Candida parapsilosis [16] = experiment: Reduction in ERG9 gene expression in Candida parapsilosis CLIB214 by RT-PCR; format: functional, organism-based; in short: as §2
Candida parapsilosis [17] = experiment: Decrease in ERG1 gene expression in Candida parapsilosis CLIB214 at 50 uM after 2 hrs by microarray based transcriptional profiling relative to control; format: functional; in short: as §1
Candida parapsilosis [18] = experiment: Increase in RPS6A gene expression in Candida parapsilosis CLIB214 at 50 uM after 2 hrs by microarray based transcriptional profiling relative to control; format: functional; in short: as §3
Candida parapsilosis [19] = experiment: Increase in STP2 gene expression in Candida parapsilosis CLIB214 at 50 uM after 2 hrs by microarray based transcriptional profiling relative to control; format: functional; in short: as §3
Candida parapsilosis [20] = experiment: Decrease in CGD gene ortholog accession number orf19.1608 expression in Candida parapsilosis CLIB214 at 50 uM after 2 hrs by microarray based transcriptional profiling relative to control; format: functional; in short: as §4
Candida parapsilosis [21] = experiment: Increase in CGD gene ortholog accession number orf19.5963 expression in Candida parapsilosis CLIB214 at 50 uM after 2 hrs by microarray based transcriptional profiling relative to control; format: functional; in short: as §1
Candida parapsilosis [22] = experiment: Increase in GenBank accession number NP_983467.1 expression in Candida parapsilosis CLIB214 at 50 uM after 2 hrs by microarray based transcriptional profiling relative to control; format: functional; in short: as §3
Candida parapsilosis [23] = experiment: Decrease in CGD gene ortholog accession number orf19.409 expression in Candida parapsilosis CLIB214 at 50 uM after 2 hrs by microarray based transcriptional profiling relative to control; format: functional; in short: as §4
Candida parapsilosis [24] = experiment: Decrease in CGD gene ortholog accession number orf19.2308 expression in Candida parapsilosis CLIB214 at 50 uM after 2 hrs by microarray based transcriptional profiling relative to control; format: functional; in short: as §4
Candida parapsilosis [25] = experiment: Decrease in CGD gene ortholog accession number orf19.5877 expression in Candida parapsilosis CLIB214 at 50 uM after 2 hrs by microarray based transcriptional profiling relative to control; format: functional; in short: as §4

## CC(C)=CCC/C(C)=C/CC/C(C)=C/CO [FARNESOL]
Candida parapsilosis [1]
  fold change (FC): 1.51
Candida parapsilosis [2]
  fold change (FC): 2.07
Candida parapsilosis [3]
  Activity: Active
Candida parapsilosis [4]
  Activity: 30%
Candida parapsilosis [5]
  fold change (FC): 1.97
Candida parapsilosis [6]
  fold change (FC): 1.7
Candida parapsilosis [7]
  Activity: Active
Candida parapsilosis [8]
  fold change (FC): 1.56
Candida parapsilosis [9]
  fold change (FC): 1.71
Candida parapsilosis [10]
  Activity: Active
Candida parapsilosis [11]
  fold change (FC): 1.8
Candida parapsilosis [12]
  Activity: inactive
Candida parapsilosis [13]
  fold change (FC): 1.79
Candida parapsilosis [14]
  fold change (FC): 2.81
Candida parapsilosis [15]
  fold change (FC): 1.71
Candida parapsilosis [16]
  Activity: Active
Candida parapsilosis [17]
  fold change (FC): 2.24
Candida parapsilosis [18]
  fold change (FC): 1.61
Candida parapsilosis [19]
  fold change (FC): 1.63
Candida parapsilosis [20]
  fold change (FC): 1.62
Candida parapsilosis [21]
  fold change (FC): 1.68
Candida parapsilosis [22]
  fold change (FC): 3.16
Candida parapsilosis [23]
  fold change (FC): 2.21
Candida parapsilosis [24]
  fold change (FC): 1.7
Candida parapsilosis [25]
  fold change (FC): 3.22
